{"source": "ChEMBL document CHEMBL4190249", "about": "“Antiproliferative and apoptotic activities of sequence-specific histone acetyltransferase inhibitors” (Eur J Med Chem, 2017)", "key": {"[1]": {"biological_target": "Histone acetyltransferase p300 (Homo sapiens, UniProt Q09472)", "sequence (Q09472 whole entry, the tested form may be a part)": "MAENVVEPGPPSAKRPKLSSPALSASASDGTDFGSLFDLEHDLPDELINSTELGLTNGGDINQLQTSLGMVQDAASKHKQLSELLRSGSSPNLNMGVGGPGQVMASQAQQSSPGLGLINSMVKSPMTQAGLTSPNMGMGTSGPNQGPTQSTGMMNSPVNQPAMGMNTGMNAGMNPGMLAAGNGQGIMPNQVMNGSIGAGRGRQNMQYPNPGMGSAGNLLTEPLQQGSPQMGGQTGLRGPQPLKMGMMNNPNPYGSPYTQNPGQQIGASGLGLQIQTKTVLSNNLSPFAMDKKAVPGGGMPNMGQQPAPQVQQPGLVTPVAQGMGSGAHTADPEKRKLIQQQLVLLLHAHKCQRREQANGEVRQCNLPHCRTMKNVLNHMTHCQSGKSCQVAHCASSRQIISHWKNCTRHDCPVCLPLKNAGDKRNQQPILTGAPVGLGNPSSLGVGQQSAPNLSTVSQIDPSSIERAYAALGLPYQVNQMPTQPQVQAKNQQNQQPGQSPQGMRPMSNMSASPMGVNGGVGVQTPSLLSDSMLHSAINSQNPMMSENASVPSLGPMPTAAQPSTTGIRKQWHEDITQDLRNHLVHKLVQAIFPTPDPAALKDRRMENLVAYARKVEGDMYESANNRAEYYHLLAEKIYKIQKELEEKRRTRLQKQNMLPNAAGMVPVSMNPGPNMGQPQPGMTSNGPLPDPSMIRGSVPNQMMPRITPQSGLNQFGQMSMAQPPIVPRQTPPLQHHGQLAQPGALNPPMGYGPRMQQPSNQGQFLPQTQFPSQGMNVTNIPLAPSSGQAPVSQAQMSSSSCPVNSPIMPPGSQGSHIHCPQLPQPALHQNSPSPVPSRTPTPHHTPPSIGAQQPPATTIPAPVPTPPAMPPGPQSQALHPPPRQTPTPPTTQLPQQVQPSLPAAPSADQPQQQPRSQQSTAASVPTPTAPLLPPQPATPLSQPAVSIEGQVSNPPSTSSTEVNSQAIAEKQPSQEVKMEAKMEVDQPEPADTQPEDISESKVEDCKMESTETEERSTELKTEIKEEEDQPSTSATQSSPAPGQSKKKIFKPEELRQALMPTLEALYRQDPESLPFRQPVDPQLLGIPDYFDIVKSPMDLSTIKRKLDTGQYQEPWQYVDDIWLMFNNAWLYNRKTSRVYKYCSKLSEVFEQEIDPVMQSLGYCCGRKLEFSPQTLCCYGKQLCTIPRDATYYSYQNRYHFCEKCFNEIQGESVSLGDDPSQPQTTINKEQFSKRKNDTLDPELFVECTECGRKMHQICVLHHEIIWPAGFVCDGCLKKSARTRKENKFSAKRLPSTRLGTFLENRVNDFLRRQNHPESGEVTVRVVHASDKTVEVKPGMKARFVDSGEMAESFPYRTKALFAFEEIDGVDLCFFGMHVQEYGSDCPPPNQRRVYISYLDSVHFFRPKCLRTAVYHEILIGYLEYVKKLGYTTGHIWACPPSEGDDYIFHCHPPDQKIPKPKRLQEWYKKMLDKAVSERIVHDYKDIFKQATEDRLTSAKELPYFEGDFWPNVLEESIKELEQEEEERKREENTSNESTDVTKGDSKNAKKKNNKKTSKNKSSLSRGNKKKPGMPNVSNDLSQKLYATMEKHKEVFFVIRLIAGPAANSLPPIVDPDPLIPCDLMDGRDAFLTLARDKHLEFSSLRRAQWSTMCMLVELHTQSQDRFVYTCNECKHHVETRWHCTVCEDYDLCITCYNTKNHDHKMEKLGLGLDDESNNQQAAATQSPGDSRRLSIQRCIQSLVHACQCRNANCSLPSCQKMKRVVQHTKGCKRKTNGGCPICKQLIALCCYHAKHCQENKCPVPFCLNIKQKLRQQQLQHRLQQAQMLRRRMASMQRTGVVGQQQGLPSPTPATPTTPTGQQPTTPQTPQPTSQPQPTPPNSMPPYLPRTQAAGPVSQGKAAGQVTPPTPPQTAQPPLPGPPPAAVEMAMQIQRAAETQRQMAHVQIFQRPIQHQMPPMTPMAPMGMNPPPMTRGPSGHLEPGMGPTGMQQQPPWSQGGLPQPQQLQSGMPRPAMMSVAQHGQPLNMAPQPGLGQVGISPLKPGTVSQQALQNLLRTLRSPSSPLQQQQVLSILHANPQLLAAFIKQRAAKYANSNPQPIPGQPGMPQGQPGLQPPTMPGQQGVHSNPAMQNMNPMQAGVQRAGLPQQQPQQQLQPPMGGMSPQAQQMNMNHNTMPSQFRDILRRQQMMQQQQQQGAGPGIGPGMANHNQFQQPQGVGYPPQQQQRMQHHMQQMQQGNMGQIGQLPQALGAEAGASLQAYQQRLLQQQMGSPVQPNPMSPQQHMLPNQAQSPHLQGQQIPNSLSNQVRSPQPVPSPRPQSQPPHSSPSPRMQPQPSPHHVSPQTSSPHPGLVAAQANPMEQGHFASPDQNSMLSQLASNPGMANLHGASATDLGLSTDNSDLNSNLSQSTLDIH", "assay": "Inhibition of p300 (unknown origin) using H3 peptide and acetyl-coA as substrate by fluorometric assay", "how_it_was_run": "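Fluorometric HAT kit assay with recombinant p300 core domain as enzyme and acetyl-CoA plus H3 histone peptide as substrates. Effectors were tested at 1 and 5 μM. HeLa nuclear extract served as positive control, and 0.5% DMSO was set as 100% activity.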"}, "dsDNA [2]": {"tested_on": "dsDNA", "assay": "Binding affinity to 5'-ACTTATTCCATATAGA-3'/3'-TGAATAAGGTATATCT-5' dsDNA (unknown origin) assessed as change in melting temperature at 2.5 uM by spectrophotometric method", "type": "nucleic-acid assay"}, "dsDNA [3]": {"tested_on": "dsDNA", "assay": "Binding affinity to 5'-ACTTATCCACTATAGA-3'/3'-TGAATAGGTGATATCT-5' dsDNA (unknown origin) assessed as change in melting temperature at 2.5 uM by spectrophotometric method", "type": "nucleic-acid assay"}, "A549 [4]": {"tested_on": "A549", "assay": "Antiproliferative activity against human A549 cells at 0.1 to 10 uM after 96 hrs by WST8 assay", "type": "functional, cell-based", "how_it_was_run": "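Cells seeded at 5×10^3 per well and grown 24 h at 37°C, 5% CO2. A549 medium was DMEM with 10% FBS and 2 mM L-glutamine. SW620 medium had 10% FBS and 1% penicillin/streptomycin. Medium was then replaced with conjugate at 0.1, 1, 5 or 10 μM for 96 h. WST-8 reagent was added and absorbance read at 450 nm. Results are mean ± SD.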"}, "A549 [5]": {"tested_on": "A549", "assay": "Anticlonogenic activity against human A549 cells after 10 days", "type": "functional, cell-based", "conditions": "A549, 240 h"}, "NCI-H157": {"tested_on": "NCI-H157", "assay": "Anticlonogenic activity against human NCI-H157 cells after 10 days", "type": "functional, cell-based", "conditions": "NCI-H157, 240 h"}, "NCI-H460": {"tested_on": "NCI-H460", "assay": "Anticlonogenic activity against human NCI-H460 cells after 10 days", "type": "functional, cell-based", "conditions": "NCI-H460, 240 h"}}, "note": "Calls of active or inactive are those of the source. The rule behind the calls is not given here."}
{"smiles": "CCCCCCCCCCCCCCOc1cc(OCCCCCC(=O)NCCC(=O)Nc2cc(C(=O)Nc3cn(C)c(C(=O)Nc4cn(C)c(C(=O)Nc5cc(C(=O)NCCCC(=O)Nc6cc(C(=O)Nc7cc(C(=O)Nc8cc(C(=O)Nc9cc(C(=O)NCCCN(C)C)n(C)c9)n(C)c8)n(C)c7)n(C)c6)n(C)c5)n4)n3)n(C)c2)cc(O)c1C(=O)O", "values": [{"measurement": "inhibition", "setting": "[1]", "result": "Dose-dependent effect"}]}
{"smiles": "CC1=NN(c2ccc(C(=O)NCCC(=O)NCCC(=O)Nc3cc(C(=O)Nc4cn(C)c(C(=O)Nc5cn(C)c(C(=O)Nc6cc(C(=O)NCCCC(=O)Nc7cc(C(=O)Nc8cc(C(=O)Nc9cc(C(=O)Nc%10cc(C(=O)NCCCN(C)C)n(C)c%10)n(C)c9)n(C)c8)n(C)c7)n(C)c6)n5)n4)n(C)c3)cc2)C(=O)/C1=C/c1ccc(-c2cc(C)c(C)cc2[N+](=O)[O-])o1", "values": [{"measurement": "ΔTm", "setting": "dsDNA [2]", "result": 16.9, "unit": "°C"}, {"measurement": "ΔTm", "setting": "dsDNA [3]", "result": 11, "unit": "°C"}, {"measurement": "IC50", "setting": "[1]", "result": "3.9 to 4.2", "unit": "µM"}, {"measurement": "Activity", "setting": "A549 [4]", "result": "Active"}]}
{"smiles": "CCCCCCCCCCCCCCCc1cccc(O)c1C(=O)O", "values": [{"measurement": "inhibition", "setting": "[1]", "result": "Dose-dependent effect"}]}
{"smiles": "CC1=NN(c2ccc(C(=O)O)cc2)C(=O)/C1=C/c1ccc(-c2cc(C)c(C)cc2[N+](=O)[O-])o1", "values": [{"measurement": "IC50", "setting": "A549 [5]", "result": 10, "unit": "µM"}, {"measurement": "IC50", "setting": "NCI-H157", "result": 6, "unit": "µM"}, {"measurement": "IC50", "setting": "NCI-H460", "result": 6.3, "unit": "µM"}, {"measurement": "Activity", "setting": "A549 [4]", "result": "inactive"}]}
